Converted amounts (≈) assume the structure as drawn. The source made the active and inactive calls. The rule behind the calls is not given here.
Experiments:
[1] = test system: Pseudomonas aeruginosa; test: Antibacterial activity against Pseudomonas aeruginosa FP1380 expressing constitutive AmpC; format: functional
Method in brief: (§1)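 MIC by agar dilution (CLSI M7-A7) on Mueller-Hinton agar with twofold serial drug dilutions; 10^4 CFU spotted per spot; aerobic incubation 18 to 20 h at 35°C; MIC read as lowest concentration preventing visible growth.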

[2] = test system: Pseudomonas aeruginosa; test: Antibacterial activity against Pseudomonas aeruginosa PAO1456 expressing constitutive AmpC; format: functional
Method in brief: (§2)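 Agar dilution MIC per NCCLS (CLSI) M7-A7 on Mueller-Hinton agar with twofold serial drug dilutions. Inoculum 10^4 CFU per spot, aerobic incubation 18 to 20 h at 35°C. MIC is the lowest concentration preventing visible growth.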

[3] = test system: Pseudomonas aeruginosa; test: Antibacterial activity against Pseudomonas aeruginosa PAO4069 expressing inducible AmpC; format: functional; method in brief: as §2
[4] = test system: Pseudomonas aeruginosa; test: Antibacterial activity against Pseudomonas aeruginosa KG2212 producing MexAB-OprM efflux pump; format: functional; method in brief: as §2
[5] = test system: Pseudomonas aeruginosa; test: Antibacterial activity against Pseudomonas aeruginosa KG3056 producing MexCD-OprJ efflux pump; format: functional; method in brief: as §2
[6] = test system: Pseudomonas aeruginosa; test: Antibacterial activity against Pseudomonas aeruginosa KG4545 producing MexXY efflux pump; format: functional; method in brief: as §2
[7] = test system: Escherichia coli; test: Antibacterial activity against Escherichia coli C600 expressing ESBL TEM3; format: functional; method in brief: as §1
[8] = test system: Escherichia coli; test: Antibacterial activity against Escherichia coli C600 expressing ESBL TEM4; format: functional; method in brief: as §1
[9] = test system: Escherichia coli; test: Antibacterial activity against Escherichia coli C600 expressing ESBL TEM5; format: functional; method in brief: as §1
[10] = test system: Escherichia coli; test: Antibacterial activity against Escherichia coli C600 expressing ESBL TEM6; format: functional; method in brief: as §1
[11] = test system: Escherichia coli; test: Antibacterial activity against Escherichia coli C600 expressing ESBL TEM8; format: functional; method in brief: as §1
[12] = test system: Escherichia coli; test: Antibacterial activity against Escherichia coli C600 expressing ESBL TEM9; format: functional; method in brief: as §1
[13] = test system: Escherichia coli; test: Antibacterial activity against Escherichia coli C600 expressing ESBL SHV2; format: functional; method in brief: as §1
[14] = test system: Escherichia coli; test: Antibacterial activity against Escherichia coli C600 expressing ESBL SHV3; format: functional; method in brief: as §1
[15] = test system: Escherichia coli; test: Antibacterial activity against Escherichia coli C600 expressing ESBL SHV4; format: functional; method in brief: as §1
[16] = test system: Escherichia coli; test: Antibacterial activity against Escherichia coli C600 expressing ESBL OXA2; format: functional; method in brief: as §1
[17] = test system: Escherichia coli; test: Antibacterial activity against Escherichia coli C600 expressing ESBL CTX-M3; format: functional; method in brief: as §1
[18] = test system: Escherichia coli; test: Antibacterial activity against Escherichia coli C600 expressing ESBL CTX-M18; format: functional; method in brief: as §1
[19] = test system: Escherichia coli; test: Antibacterial activity against Escherichia coli C600; format: functional; method in brief: as §1
[20] = test system: Pseudomonas aeruginosa; test: Antibacterial activity against Pseudomonas aeruginosa 22029 expressing metallo beta lactamase; format: functional; method in brief: as §2
[21] = test system: Pseudomonas aeruginosa; test: Antibacterial activity against Pseudomonas aeruginosa KG4001 producing MexEF-OprN efflux pump; format: functional; method in brief: as §2
[22] = test system: Pseudomonas aeruginosa; test: Antibacterial activity against Pseudomonas aeruginosa PAO1; format: functional; method in brief: as §2
[23] = test system: Pseudomonas aeruginosa; test: Antibacterial activity against Pseudomonas aeruginosa PAO4222; format: functional; method in brief: as §2
[24] = test system: Pseudomonas aeruginosa; test: Antibacterial activity against Pseudomonas aeruginosa PAO1 after 5 serial passages; format: functional
Method in brief: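 PAO1 passaged daily for five consecutive days in fresh Mueller-Hinton broth with twofold drug dilution series. Each next inoculum came from the tube at one-fourth the MIC. MIC change was followed across passages.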

[25] = test system: Pseudomonas aeruginosa; test: Antibacterial activity against Pseudomonas aeruginosa 93; format: functional; method in brief: as §1
[26] = test system: Pseudomonas aeruginosa; test: Efficacy against Pseudomonas aeruginosa 93 pulmonary infection in mouse assessed as reduction in bacterial counts at 2 mg/kg, sc; format: functional, organism-based; set-up: dose 2 mg/kg
Method in brief: (§3)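 Male ICR mice (4 weeks), made neutropenic with cyclophosphamide 200 mg/kg ip 4 days before infection. Under pentobarbital anesthesia (50 mg/kg iv) they were challenged intranasally with 3.30 log10 CFU of strain 93, grown on tryptic soy agar 35°C 20 h and suspended in saline. Dosed sc twice daily for 3 days from 3 h post-infection. Lung viable counts taken the day after last dose; 6 mice/dose.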

[27] = test system: Pseudomonas aeruginosa; test: Efficacy against Pseudomonas aeruginosa 93 pulmonary infection in mouse assessed as reduction in bacterial counts at 10 mg/kg, sc; format: functional, organism-based; set-up: dose 10 mg/kg; method in brief: as §3
[28] = test system: Pseudomonas aeruginosa; test: Efficacy against Pseudomonas aeruginosa 93 assessed as reduction in bacterial counts in mouse urinary tract infection model at 0.5 mg/kg; format: functional, organism-based; set-up: dose 0.5 mg/kg; details: Urine
Method in brief: (§4)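 Female ICR mice (4 weeks) were denied water 1 day. Under pentobarbital anesthesia they received 4.32 log10 CFU of strain 93 via the […], which was then clamped 5 h. Dosed sc at 5 h post-challenge plus twice daily for 2 days. Bilateral kidney viable counts taken the day after last treatment; 6 mice/dose.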

[29] = test system: Pseudomonas aeruginosa; test: Efficacy against Pseudomonas aeruginosa 93 assessed as reduction in bacterial counts in mouse burn wound infection model at 50 mg/kg, relative to control; format: functional, organism-based; set-up: dose 50 mg/kg
Method in brief: (§5)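 Male ICR mice (4 weeks), anesthetized with pentobarbital, received an ethanol flame burn on the shaved back (0.1 ml flaming ethanol applied twice). The wound was inoculated with 4.60 log10 CFU of strain 93. Dosed iv twice daily for 3 days from 3 h post-infection. Lesion viable counts (CFU/g) taken the day after last dose versus untreated controls; 6 mice/dose.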

[30] = test system: Pseudomonas aeruginosa; test: Efficacy against Pseudomonas aeruginosa 93 assessed as reduction in bacterial counts in mouse burn wound infection model at 10 mg/kg; format: functional, organism-based; set-up: dose 10 mg/kg; method in brief: as §5
[31] = test system: Escherichia coli; test: Antibacterial activity against Escherichia coli C600 expressing ESBL TEM7; format: functional; method in brief: as §1
[32] = test system: Pseudomonas aeruginosa; test: Antibacterial activity against Pseudomonas aeruginosa; format: functional; method in brief: as §2
[33] = test system: Pseudomonas aeruginosa; test: Antibacterial activity against ceftazidime-resistant Pseudomonas aeruginosa; format: functional; method in brief: as §2
[34] = test system: Pseudomonas aeruginosa; test: Antibacterial activity against imipenem-resistant Pseudomonas aeruginosa; format: functional; method in brief: as §2
[35] = test system: Pseudomonas aeruginosa; test: Antibacterial activity against ciprofloxacin-resistant Pseudomonas aeruginosa; format: functional; method in brief: as §2
[36] = test system: Escherichia coli; test: Antibacterial activity against Escherichia coli C600 expressing TEM1; format: functional; method in brief: as §1
[37] = test system: Escherichia coli; test: Antibacterial activity against Escherichia coli C600 expressing TEM2; format: functional; method in brief: as §1
[38] = test system: Escherichia coli; test: Antibacterial activity against Escherichia coli C600 expressing SHV1; format: functional; method in brief: as §1
[39] = test system: Escherichia coli; test: Antibacterial activity against Escherichia coli C600 expressing OXA1; format: functional; method in brief: as §1
[40] = test system: Pseudomonas aeruginosa; test: Efficacy against Pseudomonas aeruginosa 93 assessed as reduction in bacterial counts in mouse urinary tract infection model at 2 mg/kg; format: functional, organism-based; set-up: dose 2 mg/kg; details: Urine; method in brief: as §4

## Cn1c(N)c(NC(=O)NCCN)c[n+]1CC1=C(C(=O)O)N2C(=O)[C@@H](NC(=O)/C(=N\OC(C)(C)C(=O)[O-])c3nsc(N)n3)[C@H]2SC1 [CEFTOLOZANE]
[1]
  MIC: 4 µg/mL (≈ 6 µM)
[2]
  MIC: 1 µg/mL (≈ 1.5 µM)
[3]
  MIC: 0.5 µg/mL (≈ 0.75 µM)
[4]
  MIC: 0.5 µg/mL (≈ 0.75 µM)
[5]
  MIC: 0.25 µg/mL (≈ 0.375 µM)
[6]
  MIC: 0.5 µg/mL (≈ 0.75 µM)
[7]
  MIC: 1 µg/mL (≈ 1.5 µM)
[8]
  MIC: 2 µg/mL (≈ 3 µM)
[9]
  MIC: 32 µg/mL (≈ 48 µM)
[10]
  MIC: 32 µg/mL (≈ 48 µM)
[11]
  MIC: 16 µg/mL (≈ 24 µM)
[12]
  MIC: 32 µg/mL (≈ 48 µM)
[13]
  MIC: 32 µg/mL (≈ 48 µM)
[14]
  MIC: 32 µg/mL (≈ 48 µM)
[15]
  MIC: 16 µg/mL (≈ 24 µM)
[16]
  MIC: 4 µg/mL (≈ 6 µM)
[17]
  MIC: 16 µg/mL (≈ 24 µM)
[18]
  MIC: 16 µg/mL (≈ 24 µM)
[19]
  MIC: 0.25 µg/mL (≈ 0.375 µM)
[20]
  MIC: > 128 µg/mL
[21]
  MIC: 0.5 µg/mL (≈ 0.75 µM)
[22]
  MIC: 0.5 µg/mL (≈ 0.75 µM)
[23]
  MIC: 0.5 µg/mL (≈ 0.75 µM)
[24]
  MIC: 2 µg/mL (≈ 3 µM)
[25]
  MIC: 0.25 µg/mL (≈ 0.375 µM)
[26]
  Activity: Active
[27]
  Activity: Active
[28]
  Activity: Active
[29]
  Activity: Active
[30]
  Activity: Active
[31]
  MIC: 32 µg/mL (≈ 48 µM)
[32]
  MIC50: 0.5 µg/mL (≈ 0.75 µM)
  MIC90: 1 µg/mL (≈ 1.5 µM)
[33]
  MIC50: 2 µg/mL (≈ 3 µM)
  MIC90: 4 µg/mL (≈ 6 µM)
[34]
  MIC: 0.5 µg/mL (≈ 0.75 µM)
  MIC50: 0.5 µg/mL (≈ 0.75 µM)
  MIC90: 1 µg/mL (≈ 1.5 µM)
[35]
  MIC50: 1 µg/mL (≈ 1.5 µM)
  MIC90: 2 µg/mL (≈ 3 µM)
[36]
  MIC: 0.25 µg/mL (≈ 0.375 µM)
[37]
  MIC: 0.5 µg/mL (≈ 0.75 µM)
[38]
  MIC: 0.5 µg/mL (≈ 0.75 µM)
[39]
  MIC: 0.5 µg/mL (≈ 0.75 µM)
[40]
  Activity: Active

## O=C(O)c1cn(C2CC2)c2cc(N3CCNCC3)c(F)cc2c1=O [CIPROFLOXACIN]
[32]
  MIC50: 0.25 µg/mL (≈ 0.754 µM)
  MIC90: 8 µg/mL (≈ 24.1 µM)
[33]
  MIC50: 2 µg/mL (≈ 6.04 µM)
  MIC90: 64 µg/mL (≈ 193 µM)
[34]
  MIC50: 1 µg/mL (≈ 3.02 µM)
  MIC90: 8 µg/mL (≈ 24.1 µM)
[35]
  MIC50: 8 µg/mL (≈ 24.1 µM)
  MIC90: 64 µg/mL (≈ 193 µM)

From ChEMBL document CHEMBL1142065, “In vitro and in vivo activities of a new cephalosporin, FR264205, against Pseudomonas aeruginosa” (2007)
